The record followed here is ChEMBL document CHEMBL3576845, “Discovery of Novel Multiacting Topoisomerase I/II and Histone Deacetylase Inhibitors” (ACS Med Chem Lett, 2015).

Experiment [1] concerns HCT-116. The experiment can be described thus: Induction of apoptosis in human HCT116 cells assessed as early apoptotic cells at 5 uM after 24 hrs by annexin V-FITC/propidium iodide staining-based flow cytometric analysis (reference value: 2.27%). Format: functional. On the technique in general: In flow cytometry, cells or beads pass a laser one at a time.
Experiment [2] can be described thus: Cytotoxicity against HLF assessed as growth inhibition after 72 hrs by MTT assay. It counts as functional. The conditions noted are these: Homo sapiens. For orientation: Tetrazolium assays rely on reduction of a dye to a coloured formazan, in cell work by metabolically active cells.
In experiment [3] the test system is HCT-116. The experiment can be described thus: Cytotoxicity against human HCT116 cells assessed as growth inhibition after 72 hrs by MTT assay. Format: functional, cell-based. The conditions noted are these: HCT-116, 72 h.
In experiment [4] the target is T1, DNA topoisomerase 1 (Homo sapiens) (UniProt P11387).
T1 sequence (whole entry): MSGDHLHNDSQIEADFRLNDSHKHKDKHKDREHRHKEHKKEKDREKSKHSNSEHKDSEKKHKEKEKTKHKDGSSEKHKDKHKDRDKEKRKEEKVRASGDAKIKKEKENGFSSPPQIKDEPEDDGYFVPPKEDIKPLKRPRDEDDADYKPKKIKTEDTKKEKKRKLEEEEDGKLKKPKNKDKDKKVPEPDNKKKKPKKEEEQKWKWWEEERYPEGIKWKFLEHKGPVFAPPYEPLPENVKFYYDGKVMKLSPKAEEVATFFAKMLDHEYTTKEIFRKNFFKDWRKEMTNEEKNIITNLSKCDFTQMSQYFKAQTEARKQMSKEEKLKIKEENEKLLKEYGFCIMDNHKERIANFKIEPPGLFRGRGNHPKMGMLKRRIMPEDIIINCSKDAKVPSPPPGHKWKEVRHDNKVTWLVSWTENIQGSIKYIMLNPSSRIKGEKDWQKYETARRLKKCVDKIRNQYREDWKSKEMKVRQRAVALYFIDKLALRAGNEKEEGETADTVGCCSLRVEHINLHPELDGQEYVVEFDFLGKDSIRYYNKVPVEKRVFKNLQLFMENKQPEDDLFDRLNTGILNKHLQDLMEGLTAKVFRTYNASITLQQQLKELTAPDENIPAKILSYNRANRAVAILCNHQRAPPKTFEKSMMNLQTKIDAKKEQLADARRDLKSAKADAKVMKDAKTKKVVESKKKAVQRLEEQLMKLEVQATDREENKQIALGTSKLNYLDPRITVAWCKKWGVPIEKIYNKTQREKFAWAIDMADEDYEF
The experiment can be described thus: Inhibition of topoisomerase1 (unknown origin)-mediated pBR322 DNA relaxation at 50 uM after 15 mins by agarose gel electrophoresis. A digest of the protocol:
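Relaxation of supercoiled pBR322 plasmid by purified Top1 with compound at 50 μM; camptothecin 50 μM as reference; DNA-only and DNA + enzyme lanes as controls; gel read-out; repeated 3 times.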

Experiment [5] has as its target DNA topoisomerase 2-alpha (Homo sapiens) (UniProt P11388). Put plainly: Inhibition of topoisomerase-2alpha (unknown origin)-mediated pBR322 DNA relaxation at 50 uM after 30 mins by agarose gel electrophoresis. A digest of the protocol:
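Purified Top2α relaxation of supercoiled pBR322 plasmid with compound at 50 μM; etoposide 50 μM as reference; DNA-only and DNA + enzyme lanes as controls; gel read-out; repeated 3 times.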

A further experiment has as its target T2, Histone deacetylase 8 (Homo sapiens, UniProt Q9BY41).
T2 sequence (Q9BY41 whole entry): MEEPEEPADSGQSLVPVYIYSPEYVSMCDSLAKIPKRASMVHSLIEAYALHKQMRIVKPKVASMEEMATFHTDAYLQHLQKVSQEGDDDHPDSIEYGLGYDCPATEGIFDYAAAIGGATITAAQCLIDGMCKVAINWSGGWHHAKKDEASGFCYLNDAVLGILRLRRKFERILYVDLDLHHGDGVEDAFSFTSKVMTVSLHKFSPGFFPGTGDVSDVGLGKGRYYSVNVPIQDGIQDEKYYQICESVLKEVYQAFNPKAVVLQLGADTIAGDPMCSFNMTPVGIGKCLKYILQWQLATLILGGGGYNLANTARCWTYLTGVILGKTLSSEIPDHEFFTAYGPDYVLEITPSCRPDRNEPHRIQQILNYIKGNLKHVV
Put plainly: Inhibition of recombinant C-terminal His-tagged full length human HDAC8 expressed in baculovirus infected insect Sf9 cells using fluorogenic HDAC class 2a substrate after 30 mins by fluorescence assay.

In experiment [6] the target is Histone deacetylase 3/Nuclear receptor corepressor 2 (HDAC3/NCoR2) (Homo sapiens, UniProt O15379). Put plainly: Inhibition of recombinant C-terminal His-tagged full length human HDAC3/NcoR2 complex expressed in baculovirus infected insect Sf9 cells using fluorogenic HDAC substrate 3 after 30 mins by fluorescence assay.
Chain of Histone deacetylase 3/Nuclear receptor corepressor 2 (HDAC3/NCoR2) (O15379 whole entry): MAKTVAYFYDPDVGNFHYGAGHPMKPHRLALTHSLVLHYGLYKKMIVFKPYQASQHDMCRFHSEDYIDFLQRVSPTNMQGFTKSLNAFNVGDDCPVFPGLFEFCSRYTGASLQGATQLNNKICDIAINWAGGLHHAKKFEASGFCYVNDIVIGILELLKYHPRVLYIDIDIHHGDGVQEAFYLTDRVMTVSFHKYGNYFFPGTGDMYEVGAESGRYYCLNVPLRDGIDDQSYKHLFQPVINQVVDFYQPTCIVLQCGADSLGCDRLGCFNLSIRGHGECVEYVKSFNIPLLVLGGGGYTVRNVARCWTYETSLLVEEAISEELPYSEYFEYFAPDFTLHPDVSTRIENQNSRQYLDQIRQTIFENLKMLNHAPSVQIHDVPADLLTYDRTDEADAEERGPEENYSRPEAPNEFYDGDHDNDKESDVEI
Chain of Histone deacetylase 3/Nuclear receptor corepressor 2 (HDAC3/NCoR2) (Q9Y618 whole entry, further chain): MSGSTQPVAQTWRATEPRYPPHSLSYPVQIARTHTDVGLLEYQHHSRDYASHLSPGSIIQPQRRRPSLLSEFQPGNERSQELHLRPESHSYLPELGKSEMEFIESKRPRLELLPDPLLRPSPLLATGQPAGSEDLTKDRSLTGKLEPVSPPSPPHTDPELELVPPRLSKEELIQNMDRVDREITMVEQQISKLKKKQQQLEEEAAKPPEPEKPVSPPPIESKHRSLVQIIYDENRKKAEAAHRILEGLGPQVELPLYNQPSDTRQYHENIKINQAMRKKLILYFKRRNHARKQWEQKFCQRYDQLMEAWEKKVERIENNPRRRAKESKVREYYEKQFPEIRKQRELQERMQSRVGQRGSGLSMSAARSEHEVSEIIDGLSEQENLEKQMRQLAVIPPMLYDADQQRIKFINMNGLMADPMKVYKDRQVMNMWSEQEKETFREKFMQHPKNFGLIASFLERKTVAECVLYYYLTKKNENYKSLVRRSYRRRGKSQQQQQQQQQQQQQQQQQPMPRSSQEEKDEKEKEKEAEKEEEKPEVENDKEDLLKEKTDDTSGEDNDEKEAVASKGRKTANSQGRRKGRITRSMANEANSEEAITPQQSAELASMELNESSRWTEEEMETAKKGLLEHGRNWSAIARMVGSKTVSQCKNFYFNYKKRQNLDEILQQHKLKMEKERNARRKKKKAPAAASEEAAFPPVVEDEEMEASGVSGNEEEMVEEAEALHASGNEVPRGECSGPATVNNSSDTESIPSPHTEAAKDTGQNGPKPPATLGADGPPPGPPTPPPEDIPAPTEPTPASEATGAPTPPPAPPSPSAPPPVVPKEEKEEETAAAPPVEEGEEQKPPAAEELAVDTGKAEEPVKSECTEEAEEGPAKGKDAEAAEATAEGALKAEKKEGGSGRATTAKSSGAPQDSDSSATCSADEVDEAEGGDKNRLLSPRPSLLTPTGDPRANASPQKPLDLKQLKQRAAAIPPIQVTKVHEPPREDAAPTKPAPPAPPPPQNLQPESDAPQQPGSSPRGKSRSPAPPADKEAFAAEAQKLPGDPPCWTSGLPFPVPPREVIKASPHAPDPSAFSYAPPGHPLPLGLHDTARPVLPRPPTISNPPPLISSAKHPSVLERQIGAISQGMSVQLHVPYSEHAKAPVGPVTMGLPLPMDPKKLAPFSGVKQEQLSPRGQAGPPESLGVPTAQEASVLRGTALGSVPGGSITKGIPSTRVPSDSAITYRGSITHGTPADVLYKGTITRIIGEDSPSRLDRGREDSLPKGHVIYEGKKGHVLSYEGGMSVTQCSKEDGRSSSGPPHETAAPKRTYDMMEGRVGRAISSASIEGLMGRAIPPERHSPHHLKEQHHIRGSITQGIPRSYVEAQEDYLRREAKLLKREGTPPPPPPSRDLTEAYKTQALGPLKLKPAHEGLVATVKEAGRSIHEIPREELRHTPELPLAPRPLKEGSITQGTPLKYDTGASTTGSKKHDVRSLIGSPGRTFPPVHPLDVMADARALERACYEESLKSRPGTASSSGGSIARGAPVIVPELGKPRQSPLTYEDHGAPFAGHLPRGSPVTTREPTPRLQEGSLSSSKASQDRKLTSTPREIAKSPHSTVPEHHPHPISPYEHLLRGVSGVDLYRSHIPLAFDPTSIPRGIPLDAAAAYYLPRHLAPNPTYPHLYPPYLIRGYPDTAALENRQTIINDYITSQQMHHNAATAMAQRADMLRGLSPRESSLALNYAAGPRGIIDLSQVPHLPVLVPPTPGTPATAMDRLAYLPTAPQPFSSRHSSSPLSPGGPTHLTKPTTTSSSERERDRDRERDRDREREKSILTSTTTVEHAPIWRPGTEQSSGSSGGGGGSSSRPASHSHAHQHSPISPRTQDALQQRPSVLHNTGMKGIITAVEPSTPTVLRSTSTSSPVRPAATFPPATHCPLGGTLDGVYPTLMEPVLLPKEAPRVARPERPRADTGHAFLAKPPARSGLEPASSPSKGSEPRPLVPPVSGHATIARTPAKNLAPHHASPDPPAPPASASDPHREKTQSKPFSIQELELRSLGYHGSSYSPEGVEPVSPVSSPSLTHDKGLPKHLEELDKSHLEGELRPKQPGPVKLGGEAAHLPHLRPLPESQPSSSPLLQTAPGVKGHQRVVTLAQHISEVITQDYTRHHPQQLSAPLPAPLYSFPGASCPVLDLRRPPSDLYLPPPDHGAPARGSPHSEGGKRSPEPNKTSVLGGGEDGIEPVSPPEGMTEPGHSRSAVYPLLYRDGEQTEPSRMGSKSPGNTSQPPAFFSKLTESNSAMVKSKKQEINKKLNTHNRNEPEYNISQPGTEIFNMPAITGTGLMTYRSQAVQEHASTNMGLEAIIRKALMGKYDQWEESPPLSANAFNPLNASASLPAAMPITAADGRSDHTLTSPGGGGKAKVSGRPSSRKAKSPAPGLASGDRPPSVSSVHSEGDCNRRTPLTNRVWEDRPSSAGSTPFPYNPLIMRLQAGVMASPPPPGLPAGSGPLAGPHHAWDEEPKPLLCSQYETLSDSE
The next experiment concerns the target Histone deacetylase 2 (Homo sapiens, UniProt Q92769). Put plainly: Inhibition of recombinant C-terminal His-tagged full length human HDAC2 expressed in baculovirus infected insect Sf9 cells using fluorogenic HDAC substrate 3 after 30 mins by fluorescence assay. Format: cell-based.
Another experiment has as its target Histone deacetylase 1 (Homo sapiens, UniProt Q13547). Put plainly: Inhibition of recombinant full length human HDAC1 (1 to 482) expressed in baculovirus infected insect Sf9 cells using fluorogenic HDAC substrate 3 after 30 mins by fluorescence assay.
Experiment [7] concerns HCT-116. The experiment can be described thus: Induction of apoptosis in human HCT116 cells assessed as late apoptotic cells at 5 uM after 24 hrs by annexin V-FITC/propidium iodide staining-based flow cytometric analysis (reference value: 1.05%). It counts as functional.
Experiment [8] has as its system HCT-116. The experiment can be described thus: Induction of apoptosis in human HCT116 cells assessed as necrotic cells at 5 uM after 24 hrs by annexin V-FITC/propidium iodide staining-based flow cytometric analysis (reference value: 8%). Format: functional.
Experiment [9] relates to HCT-116. Put plainly: Induction of apoptosis in human HCT116 cells assessed as early apoptotic cells at 5 uM after 48 hrs by annexin V-FITC/propidium iodide staining-based flow cytometric analysis (reference value: 2.76%). Format: functional.
The test system of experiment [10] is HCT-116. The experiment can be described thus: Induction of apoptosis in human HCT116 cells assessed as late apoptotic cells at 5 uM after 48 hrs by annexin V-FITC/propidium iodide staining-based flow cytometric analysis (reference value: 3.03%). It counts as functional.
The subject of experiment [11] is HCT-116. The experiment can be described thus: Induction of apoptosis in human HCT116 cells assessed as necrotic cells at 5 uM after 48 hrs by annexin V-FITC/propidium iodide staining-based flow cytometric analysis (reference value: 5.25%). It counts as functional.

Activity calls are given as the source filed them. The calls are words filed in the database; no cut-off is given here.

Chain of DNA topoisomerase 2-alpha (Homo sapiens) (P11388 whole entry): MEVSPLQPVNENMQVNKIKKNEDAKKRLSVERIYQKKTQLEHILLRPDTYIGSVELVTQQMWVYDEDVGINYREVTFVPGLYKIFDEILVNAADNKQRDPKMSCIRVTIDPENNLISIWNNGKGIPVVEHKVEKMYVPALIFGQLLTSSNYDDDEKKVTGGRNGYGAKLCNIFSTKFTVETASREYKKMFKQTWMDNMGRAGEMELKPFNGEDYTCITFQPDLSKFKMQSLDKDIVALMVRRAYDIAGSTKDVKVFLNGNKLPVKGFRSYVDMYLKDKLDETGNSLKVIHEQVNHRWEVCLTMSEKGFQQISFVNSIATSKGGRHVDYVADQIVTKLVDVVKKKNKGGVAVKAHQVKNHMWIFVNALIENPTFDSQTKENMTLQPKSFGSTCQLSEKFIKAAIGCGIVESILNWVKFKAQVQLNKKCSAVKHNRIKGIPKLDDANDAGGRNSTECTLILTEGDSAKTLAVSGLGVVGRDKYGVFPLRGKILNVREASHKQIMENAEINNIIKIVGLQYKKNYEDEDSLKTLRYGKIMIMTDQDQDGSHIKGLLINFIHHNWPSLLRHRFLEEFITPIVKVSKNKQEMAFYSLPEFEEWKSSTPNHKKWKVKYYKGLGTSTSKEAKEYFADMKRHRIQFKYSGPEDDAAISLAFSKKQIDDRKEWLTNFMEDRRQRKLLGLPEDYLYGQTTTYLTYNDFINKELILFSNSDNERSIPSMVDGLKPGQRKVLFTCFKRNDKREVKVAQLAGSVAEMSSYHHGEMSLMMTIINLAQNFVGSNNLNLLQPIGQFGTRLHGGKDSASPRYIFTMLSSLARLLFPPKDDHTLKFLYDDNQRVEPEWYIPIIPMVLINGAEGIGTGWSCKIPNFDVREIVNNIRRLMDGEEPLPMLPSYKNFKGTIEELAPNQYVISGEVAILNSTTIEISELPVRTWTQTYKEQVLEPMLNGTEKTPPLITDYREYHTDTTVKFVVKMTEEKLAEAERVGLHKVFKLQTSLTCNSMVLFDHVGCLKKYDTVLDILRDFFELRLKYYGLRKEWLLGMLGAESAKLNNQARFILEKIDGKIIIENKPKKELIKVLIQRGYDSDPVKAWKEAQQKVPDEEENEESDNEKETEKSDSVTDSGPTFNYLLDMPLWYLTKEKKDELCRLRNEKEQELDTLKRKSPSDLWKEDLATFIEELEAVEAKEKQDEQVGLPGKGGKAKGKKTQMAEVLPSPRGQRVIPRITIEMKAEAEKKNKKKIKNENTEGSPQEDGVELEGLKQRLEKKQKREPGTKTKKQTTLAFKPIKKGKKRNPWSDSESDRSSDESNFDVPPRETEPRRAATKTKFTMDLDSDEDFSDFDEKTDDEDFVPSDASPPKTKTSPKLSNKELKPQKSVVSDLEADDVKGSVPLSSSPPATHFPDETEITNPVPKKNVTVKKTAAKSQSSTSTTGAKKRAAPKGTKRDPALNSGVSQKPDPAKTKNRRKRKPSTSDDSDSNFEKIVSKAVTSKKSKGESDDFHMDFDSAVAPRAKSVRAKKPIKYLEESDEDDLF
Chain of Histone deacetylase 2 (Q92769 whole entry): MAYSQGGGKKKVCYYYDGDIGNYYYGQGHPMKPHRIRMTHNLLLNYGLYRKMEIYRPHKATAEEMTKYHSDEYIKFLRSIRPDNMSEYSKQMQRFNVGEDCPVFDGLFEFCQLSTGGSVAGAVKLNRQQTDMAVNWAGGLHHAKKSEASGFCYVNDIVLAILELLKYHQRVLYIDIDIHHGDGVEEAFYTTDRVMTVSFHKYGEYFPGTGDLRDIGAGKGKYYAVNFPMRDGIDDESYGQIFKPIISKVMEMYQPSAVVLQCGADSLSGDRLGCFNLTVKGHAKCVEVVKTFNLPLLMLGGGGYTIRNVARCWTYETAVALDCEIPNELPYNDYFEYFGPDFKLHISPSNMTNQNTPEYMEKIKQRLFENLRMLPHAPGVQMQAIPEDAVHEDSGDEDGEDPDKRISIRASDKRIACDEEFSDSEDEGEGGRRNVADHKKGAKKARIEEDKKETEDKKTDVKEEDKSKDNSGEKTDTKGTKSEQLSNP

What is called IC50 is the concentration that gives 50% inhibition. With `CN1c2ccc(NCc3ccc(-c4noc(CCCCCCC(=O)NO)n4)cc3)cc2C(=O)N2CCc3c([nH]c4ccc(O)cc34)C21` (centres undefined), the Activity worked out at 22.59% in the experiment on HCT-116 [1]; 16.73% in the experiment with HCT-116 [7]; 2.68% with HCT-116 [8]; 29.76% in the experiment with HCT-116 [9]; 42.14% in the experiment on HCT-116 [10]; 7.96% in the experiment on HCT-116 [11]. Further, the 50% inhibitory concentration (IC50) in experiment [2] came out at 1300 nM; with HCT-116 [3], 410 nM; at Histone deacetylase 8, 2500 nM; in experiment [6], 71 nM; on Histone deacetylase 2, 275 nM; at Histone deacetylase 1, 24 nM. The inhibition entry in experiment [4] and in experiment [5] was “Active” throughout.
